Target: heparin-stabilized human rhSkin β-tryptase (Homo sapiens, UniProt P20231)
Test: β-tryptase enzyme inhibition assay
Assay type: biochemical
How it was run: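 Heparin-stabilized recombinant human skin β-tryptase in 50 mM Tris-HCl, pH 7.4, run in a high-throughput format. Activity was read as release of free AMC from the cleaved Gly-Pro-Arg-AMC peptide substrate. Inhibition mode was assessed by Dixon plots (1/v against inhibitor concentration) at substrate 25, 50, 75, 100, 150 and 200 μM.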

Sequence of heparin-stabilized human rhSkin β-tryptase (P20231 31-275): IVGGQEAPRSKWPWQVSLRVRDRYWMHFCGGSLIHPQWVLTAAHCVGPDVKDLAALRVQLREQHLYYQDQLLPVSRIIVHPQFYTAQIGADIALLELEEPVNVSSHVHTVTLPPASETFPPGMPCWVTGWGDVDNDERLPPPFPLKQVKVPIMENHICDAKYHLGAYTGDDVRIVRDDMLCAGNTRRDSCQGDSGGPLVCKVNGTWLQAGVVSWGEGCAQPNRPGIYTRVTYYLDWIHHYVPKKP

C[C@H](NC(=O)CNC(=O)CCC(=O)N/N=C/c1cc(/C=N/NC(=O)CCC(=O)NCC(=O)N[C@@H](C)C(=O)N[C@@H](Cc2ccccc2)C(=O)N[C@@H](CCC(=O)O)C(N)=O)cc(/C=N/NC(=O)CCC(=O)NCC(=O)N[C@@H](C)C(=O)N[C@@H](Cc2ccccc2)C(=O)N[C@@H](CCC(=O)O)C(N)=O)c1)C(=O)N[C@@H](Cc1ccccc1)C(=O)N[C@@H](CCC(=O)O)C(N)=O [5(E)3]
inhibition of β-tryptase (in words): no inhibition of β-tryptase at all

— paper PMC5644118 (Chemical Science, 2014)
